Test results from ChEMBL document CHEMBL1938374, “Synthesis and biological characterization of 3-substituted-1H-indoles as ligands of GluN2B-containing N-methyl-D-aspartate receptors” (J Med Chem, 2011).
Calls of active or inactive are those of the source. The calls are words filed in the database; no cut-off is given here.

Columns and labels:
Mus musculus [1] = assay: Anticonvulsant activity in DBA/2 mouse assessed as inhibition of audiogenic clonic seizures administered as ip, 30 mins prior to auditory stimulation measured for 60 secs; assay type: functional; conditions: DBA/2, ip
How it was run: (§1)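 Seizure ED50 values, in μmol/kg, were computed by the Litchfield and Wilcoxon method. At least 32 animals went into each ED50, and 95% confidence limits are reported.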

Mus musculus [2] = assay: Anticonvulsant activity in DBA/2 mouse assessed as inhibition of audiogenic tonic seizures administered as ip, 30 mins prior to auditory stimulation measured for 60 secs; assay type: functional; conditions: DBA/2, ip; how it was run: as §1
[3] = target: Glutamate receptor ionotropic, NMDA 2B (Rattus norvegicus) (UniProt Q00960); assay: Displacement of [3H]ifenprodil from GluN2B/NMDA in Wistar rat cerebral cortex at 10 uM after 120 mins by scintillation counting; assay type: tissue-based
Glutamate receptor ionotropic, NMDA 2B (Rattus norvegicus), sequence (Q00960 27-1482 limits assumed): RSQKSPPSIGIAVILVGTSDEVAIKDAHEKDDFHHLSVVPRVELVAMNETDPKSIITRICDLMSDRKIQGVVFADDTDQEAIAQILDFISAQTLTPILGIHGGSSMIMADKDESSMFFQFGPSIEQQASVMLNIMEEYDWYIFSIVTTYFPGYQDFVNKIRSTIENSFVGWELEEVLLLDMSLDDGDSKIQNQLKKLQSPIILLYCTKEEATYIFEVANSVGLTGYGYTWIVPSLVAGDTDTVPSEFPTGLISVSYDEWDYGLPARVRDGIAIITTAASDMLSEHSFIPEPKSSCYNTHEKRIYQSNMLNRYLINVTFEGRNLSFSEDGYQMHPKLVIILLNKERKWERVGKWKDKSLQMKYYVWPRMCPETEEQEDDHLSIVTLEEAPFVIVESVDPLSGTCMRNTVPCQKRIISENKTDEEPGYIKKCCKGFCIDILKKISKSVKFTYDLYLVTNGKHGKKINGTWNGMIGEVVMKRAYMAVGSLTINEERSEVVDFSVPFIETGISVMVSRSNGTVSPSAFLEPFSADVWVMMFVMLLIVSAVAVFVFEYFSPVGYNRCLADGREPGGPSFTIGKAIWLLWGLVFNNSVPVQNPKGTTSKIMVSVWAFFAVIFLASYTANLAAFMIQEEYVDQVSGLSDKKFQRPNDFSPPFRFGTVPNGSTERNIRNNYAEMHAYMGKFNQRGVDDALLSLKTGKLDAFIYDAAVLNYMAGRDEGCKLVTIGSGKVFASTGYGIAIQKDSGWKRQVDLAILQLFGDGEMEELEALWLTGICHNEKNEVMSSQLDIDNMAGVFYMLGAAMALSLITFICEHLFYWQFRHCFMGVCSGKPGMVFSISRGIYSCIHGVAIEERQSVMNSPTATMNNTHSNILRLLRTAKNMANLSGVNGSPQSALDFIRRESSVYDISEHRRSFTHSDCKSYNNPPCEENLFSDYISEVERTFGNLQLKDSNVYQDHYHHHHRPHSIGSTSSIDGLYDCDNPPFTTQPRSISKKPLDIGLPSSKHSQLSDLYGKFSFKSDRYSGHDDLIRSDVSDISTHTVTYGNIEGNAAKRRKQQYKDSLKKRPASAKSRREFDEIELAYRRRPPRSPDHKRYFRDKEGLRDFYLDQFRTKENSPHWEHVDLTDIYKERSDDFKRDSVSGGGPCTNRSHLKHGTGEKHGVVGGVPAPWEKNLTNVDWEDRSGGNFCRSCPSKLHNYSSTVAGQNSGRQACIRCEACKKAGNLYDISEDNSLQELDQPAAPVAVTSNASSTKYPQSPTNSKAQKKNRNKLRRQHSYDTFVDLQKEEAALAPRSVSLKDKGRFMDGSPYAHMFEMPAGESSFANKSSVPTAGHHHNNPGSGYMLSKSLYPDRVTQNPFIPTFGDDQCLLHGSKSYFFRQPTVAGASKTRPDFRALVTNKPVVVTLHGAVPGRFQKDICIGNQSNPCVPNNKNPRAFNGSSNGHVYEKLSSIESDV

[4] = target: Glutamate receptor ionotropic, NMDA 2B (Rattus norvegicus, UniProt Q00960); assay: Displacement of [3H]ifenprodil from GluN2B/NMDA in Wistar rat cerebral cortex after 120 mins by scintillation counting; assay type: tissue-based
Glutamate receptor ionotropic, NMDA 2B, sequence (Q00960 whole entry): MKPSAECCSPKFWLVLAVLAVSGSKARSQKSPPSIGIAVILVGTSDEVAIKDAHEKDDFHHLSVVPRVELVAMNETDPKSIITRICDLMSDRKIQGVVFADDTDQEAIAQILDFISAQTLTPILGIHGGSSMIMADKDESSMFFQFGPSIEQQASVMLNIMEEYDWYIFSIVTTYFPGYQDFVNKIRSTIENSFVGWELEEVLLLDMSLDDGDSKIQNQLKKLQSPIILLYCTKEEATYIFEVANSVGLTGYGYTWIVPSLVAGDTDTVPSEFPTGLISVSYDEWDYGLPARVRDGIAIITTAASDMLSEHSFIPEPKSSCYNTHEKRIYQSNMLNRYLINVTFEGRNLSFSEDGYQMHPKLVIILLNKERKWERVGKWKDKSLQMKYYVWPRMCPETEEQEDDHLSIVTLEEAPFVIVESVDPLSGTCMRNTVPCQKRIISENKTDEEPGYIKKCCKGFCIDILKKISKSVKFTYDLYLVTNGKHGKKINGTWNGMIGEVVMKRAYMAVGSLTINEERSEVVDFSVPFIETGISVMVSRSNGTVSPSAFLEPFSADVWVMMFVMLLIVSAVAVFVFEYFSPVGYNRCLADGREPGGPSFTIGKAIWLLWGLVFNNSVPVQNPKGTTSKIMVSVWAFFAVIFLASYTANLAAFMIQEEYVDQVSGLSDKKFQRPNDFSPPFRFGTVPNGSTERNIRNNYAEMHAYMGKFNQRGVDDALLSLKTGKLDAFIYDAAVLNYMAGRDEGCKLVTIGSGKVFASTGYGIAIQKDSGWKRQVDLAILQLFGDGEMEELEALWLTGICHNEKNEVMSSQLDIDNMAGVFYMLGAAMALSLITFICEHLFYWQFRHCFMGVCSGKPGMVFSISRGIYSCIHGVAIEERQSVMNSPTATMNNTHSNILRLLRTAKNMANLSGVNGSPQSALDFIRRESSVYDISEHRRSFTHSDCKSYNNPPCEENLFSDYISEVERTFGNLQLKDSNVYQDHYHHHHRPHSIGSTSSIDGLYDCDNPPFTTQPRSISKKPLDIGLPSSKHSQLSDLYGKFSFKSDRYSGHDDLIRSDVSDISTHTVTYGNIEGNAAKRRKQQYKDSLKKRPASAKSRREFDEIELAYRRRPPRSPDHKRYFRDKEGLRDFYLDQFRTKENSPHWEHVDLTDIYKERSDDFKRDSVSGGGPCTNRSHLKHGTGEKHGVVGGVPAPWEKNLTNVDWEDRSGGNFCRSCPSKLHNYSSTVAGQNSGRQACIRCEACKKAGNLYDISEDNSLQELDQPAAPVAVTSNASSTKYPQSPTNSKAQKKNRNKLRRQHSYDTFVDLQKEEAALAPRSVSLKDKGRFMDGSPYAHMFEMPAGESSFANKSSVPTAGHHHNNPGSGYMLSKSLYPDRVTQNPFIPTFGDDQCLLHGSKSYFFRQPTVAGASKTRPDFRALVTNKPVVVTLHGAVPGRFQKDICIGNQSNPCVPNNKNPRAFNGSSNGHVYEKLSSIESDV

[5] = target: Sigma non-opioid intracellular receptor 1 (Cavia porcellus, UniProt Q60492); assay: Displacement of [3H](+)pentazocine from sigma 1 receptor in guinea pig brain membrane after 150 mins by liquid scintillation counting; assay type: cell membranes
Sigma non-opioid intracellular receptor 1, sequence (Q60492 whole entry): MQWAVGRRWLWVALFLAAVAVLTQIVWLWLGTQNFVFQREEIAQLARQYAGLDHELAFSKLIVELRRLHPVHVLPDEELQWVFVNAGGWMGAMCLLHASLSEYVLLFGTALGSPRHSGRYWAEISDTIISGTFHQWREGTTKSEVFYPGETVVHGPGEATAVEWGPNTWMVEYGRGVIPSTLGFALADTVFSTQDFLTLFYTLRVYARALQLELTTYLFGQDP

[6] = target: Glutamate receptor ionotropic, NMDA 2B (Mus musculus) (UniProt Q01097); assay: Antagonist activity at GluN2B/NMDA in FVB mouse CA1 pyramidal neurons assessed as reduction in NMDA-mediated inward current at 10 uM measured for 5 mins by whole-cell patch clamp assay in presence of glycine and tetrodotoxin; assay type: functional, cell-based; conditions: Pyramidal neuron
Glutamate receptor ionotropic, NMDA 2B (Mus musculus), sequence (Q01097 whole entry): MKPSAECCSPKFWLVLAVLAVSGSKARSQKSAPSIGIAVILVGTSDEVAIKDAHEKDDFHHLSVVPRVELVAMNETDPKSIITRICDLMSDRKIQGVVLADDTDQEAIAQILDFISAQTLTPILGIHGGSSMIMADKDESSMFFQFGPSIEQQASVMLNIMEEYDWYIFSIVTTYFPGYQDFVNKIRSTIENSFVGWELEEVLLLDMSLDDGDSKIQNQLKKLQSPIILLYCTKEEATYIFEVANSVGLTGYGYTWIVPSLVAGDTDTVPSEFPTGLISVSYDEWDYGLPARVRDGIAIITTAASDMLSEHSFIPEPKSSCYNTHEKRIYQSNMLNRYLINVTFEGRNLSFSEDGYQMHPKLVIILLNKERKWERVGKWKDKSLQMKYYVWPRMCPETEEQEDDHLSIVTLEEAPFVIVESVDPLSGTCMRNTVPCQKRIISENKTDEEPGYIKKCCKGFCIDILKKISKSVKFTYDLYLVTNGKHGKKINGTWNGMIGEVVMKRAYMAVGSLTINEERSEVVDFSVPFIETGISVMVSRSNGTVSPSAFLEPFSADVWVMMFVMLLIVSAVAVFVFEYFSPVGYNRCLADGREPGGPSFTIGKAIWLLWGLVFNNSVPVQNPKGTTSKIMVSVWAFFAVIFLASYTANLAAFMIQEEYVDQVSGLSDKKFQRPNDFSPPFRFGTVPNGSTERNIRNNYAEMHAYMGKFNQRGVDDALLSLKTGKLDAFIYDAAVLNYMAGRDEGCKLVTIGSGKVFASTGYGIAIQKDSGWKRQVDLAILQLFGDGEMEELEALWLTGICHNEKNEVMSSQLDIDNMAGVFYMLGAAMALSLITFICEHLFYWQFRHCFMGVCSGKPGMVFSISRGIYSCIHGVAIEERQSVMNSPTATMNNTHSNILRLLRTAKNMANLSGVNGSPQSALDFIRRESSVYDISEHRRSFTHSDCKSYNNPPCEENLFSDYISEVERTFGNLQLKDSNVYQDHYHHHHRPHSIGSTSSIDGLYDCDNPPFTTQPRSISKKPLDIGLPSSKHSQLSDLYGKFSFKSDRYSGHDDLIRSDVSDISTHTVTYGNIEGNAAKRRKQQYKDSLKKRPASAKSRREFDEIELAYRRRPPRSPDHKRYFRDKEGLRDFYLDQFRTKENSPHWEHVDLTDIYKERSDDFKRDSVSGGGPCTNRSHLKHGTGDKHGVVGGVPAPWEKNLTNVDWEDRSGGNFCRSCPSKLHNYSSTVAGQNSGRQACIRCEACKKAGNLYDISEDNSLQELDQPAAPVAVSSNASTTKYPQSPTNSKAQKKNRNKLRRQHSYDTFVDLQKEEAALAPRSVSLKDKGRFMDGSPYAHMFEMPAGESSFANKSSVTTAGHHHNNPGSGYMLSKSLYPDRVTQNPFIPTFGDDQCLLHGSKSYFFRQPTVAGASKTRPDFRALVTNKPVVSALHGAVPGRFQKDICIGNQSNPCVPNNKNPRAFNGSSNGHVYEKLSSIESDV

[7] = Displacement of [3H]DTG from sigma 2 receptor after 120 mins by liquid scintillation counting in presence of (+)-SKF10,047

## COc1cccc2c(C(=O)CN3CCC(Cc4ccccc4)CC3)c[nH]c12
Mus musculus [1]
  ED50: 80.3 µmol/kg
Mus musculus [2]
  ED50: 35.8 µmol/kg
[3]
  Activity: 62%
[4]
  IC50: 2.91 µM

## O=C(CN1CCN(Cc2ccccc2)CC1)c1c[nH]c2ccccc12
[3]
  Activity: 14%

## COc1ccc2c(C(=O)CN3CCC(Cc4ccccc4)CC3)c[nH]c2c1
Mus musculus [1]
  ED50: 67.8 µmol/kg
Mus musculus [2]
  ED50: 30.1 µmol/kg
[3]
  Activity: 4%

## O=C(C(=O)N1CCC(Cc2ccccc2)CC1)c1c[nH]c2ccc(O)cc12
[5]
  Ki: > 1 µM

## COc1ccc2[nH]cc(C(=O)CN3CCC(Cc4ccccc4)CC3)c2c1
[3]
  Activity: 86%

## COc1ccc2[nH]cc(C(=O)C(=O)N3CCC(Cc4ccccc4)CC3)c2c1
[3]
  Activity: 9%

## O=C(CN1CCC(Cc2ccccc2)CC1)c1c[nH]c2ccc(O)cc12
[6]
  Activity: Active
[5]
  Ki: > 1 µM
[7]
  Ki: 0.0765 µM

## O=C(C(=O)N1CCC(Cc2ccccc2)CC1)c1c[nH]c2cc(O)ccc12
Mus musculus [1]
  ED50: 84.4 µmol/kg
Mus musculus [2]
  ED50: 38.9 µmol/kg
[3]
  Activity: 92%
[5]
  Ki: > 1 µM
[4]
  IC50: 0.022 µM

## O=C(C(=O)N1CCC(Cc2ccccc2)CC1)c1c[nH]c2cccc(O)c12
Mus musculus [1]
  ED50: 52.1 µmol/kg
Mus musculus [2]
  ED50: 28.9 µmol/kg
[3]
  Activity: 24%

## O=C(CN1CCN(Cc2ccccc2)CC1)c1c[nH]c2ccc(O)cc12
Mus musculus [1]
  ED50: > 100 µmol/kg
Mus musculus [2]
  ED50: 44.9 µmol/kg
[3]
  Activity: 27%
[5]
  Ki: 0.437 µM
[7]
  Ki: 0.557 µM

## COc1ccc2c(C(=O)C(=O)N3CCC(Cc4ccccc4)CC3)c[nH]c2c1
Mus musculus [1]
  ED50: 11.9 µmol/kg
Mus musculus [2]
  ED50: 4.68 µmol/kg

## COc1ccc2[nH]cc(C(=O)CN3CCN(Cc4ccccc4)CC3)c2c1
Mus musculus [1]
  ED50: 98.7 µmol/kg
Mus musculus [2]
  ED50: 63.8 µmol/kg

## COc1cccc2c(C(=O)C(=O)N3CCC(Cc4ccccc4)CC3)c[nH]c12
Mus musculus [1]
  ED50: 51.4 µmol/kg
Mus musculus [2]
  ED50: 27.4 µmol/kg
[3]
  Activity: 33%

## O=C(C(=O)N1CCC(Cc2ccccc2)CC1)c1c[nH]c2c(O)cccc12
Mus musculus [1]
  ED50: 80.5 µmol/kg
Mus musculus [2]
  ED50: 36.2 µmol/kg
[3]
  Activity: 79%
[4]
  IC50: 1.99 µM

## O=C(CN1CCC(Cc2ccccc2)CC1)c1c[nH]c2cccc(O)c12
Mus musculus [1]
  ED50: 68.1 µmol/kg
Mus musculus [2]
  ED50: 13.7 µmol/kg
[3]
  Activity: 77%
[4]
  IC50: 6.64 µM

## O=C(CN1CCC(Cc2ccccc2)CC1)c1c[nH]c2c(O)cccc12
Mus musculus [1]
  ED50: > 100 µmol/kg
Mus musculus [2]
  ED50: 53.8 µmol/kg
[3]
  Activity: 72%
[4]
  IC50: 7.14 µM

## O=C(CN1CCC(Cc2ccccc2)CC1)c1c[nH]c2cc(O)ccc12
[6]
  Activity: inactive
Mus musculus [1]
  ED50: 95.4 µmol/kg
Mus musculus [2]
  ED50: 53.7 µmol/kg
[3]
  Activity: 92%
[5]
  Ki: > 1 µM
[7]
  Ki: 0.043 µM
[4]
  IC50: 0.017 µM

## COc1cccc2[nH]cc(C(=O)C(=O)N3CCC(Cc4ccccc4)CC3)c12
Mus musculus [1]
  ED50: > 100 µmol/kg
Mus musculus [2]
  ED50: 76.7 µmol/kg
[3]
  Activity: 14%

## COc1cccc2[nH]cc(C(=O)CN3CCC(Cc4ccccc4)CC3)c12
Mus musculus [1]
  ED50: 32.7 µmol/kg
Mus musculus [2]
  ED50: 16.2 µmol/kg
[3]
  Activity: 82%
[4]
  IC50: 0.324 µM
